Results reported in ChEMBL document CHEMBL1123760, “Synthesis and oral antifungal activity of novel azolylpropanolones and related compounds” (1987).
≈ marks a conversion by molar mass, not a printed value.

Key:
Assay type in all cases: functional
[1] = system: Candida albicans; test: In vitro antifungal activity against Candida albicans
Summary of the method: (§1)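 Broth microdilution MIC in Sabouraud's glucose broth; final inocula 1 × 10^5 cells/mL (yeast) or 1 × 10^5 conidia/mL (mold and dermatophyte).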

[2] = system: Aspergillus fumigatus; test: In vitro antifungal activity against Aspergillus fumigatus; summary of the method: as §1
[3] = system: Mus musculus; test: Ratio of in vivo number of survivors / total infected; design: reference not given here
[4] = system: Trichophyton benhamiae; test: In vitro antifungal activity against Trichophyton asteroides; summary of the method: as §1
[5] = system: Candida albicans; test: Minimum effective concentration for inhibition of pseudomycelium formation in Candida albicans; settings: for minimal effective concentration: Candida albicans, read-out: MEC
Summary of the method: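 C. albicans KE-2 (clinical isolate) at a final 1 × 10^6 yeast cells/mL in EMEM with 20% calf serum; compounds diluted by the same microtiter system as for MICs. After incubation, wells were Giemsa-stained (5% in phosphate buffer) and read by microscope. MEC is the lowest concentration preventing typical pseudomycelium formation.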

[6] = system: Mus musculus; test: In vivo activity against subacute systemic murine candidiasis in mice at a daose of 12.5-100 mg/kg dosage range. Value was determined at day 15 after infection; settings: 360 h
[7] = system: Cavia porcellus; test: Number of skin sections yielding negative culture / total (48) (percentage) in guinea pig dermatophytosis at dose of 40 mg/kg […]. (Value is from Six skin sections cut out from each treated site)
Summary of the method: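 Guinea pigs infected with Trichophyton asteroides, four animals each with two lesion sites. Oral 40 mg/kg once daily for 10 days (day 3 to day 12). Read-out is the rate of negative cultures from infected skin sections.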

[8] = Candida albicans, read-out: MIC
[9] = Aspergillus fumigatus, read-out: MIC
[10] = Trichophyton benhamiae, read-out: MIC

Compound | MIC [1, 8] [µg/mL] | MIC [2, 9] [µg/mL] | No. of survivors [3] | MIC [4, 10] [µg/mL] | minimal effective concentration [5] [µg/mL] | ED50 [6] [mg/kg] | No. total [7] | MIC [4] [µg/mL] | MIC [2] [µg/mL] | MEC [5] [µg/mL] | MIC [1] [µg/mL]
O=C(c1ccccc1)C(O)(Cn1ccnc1)c1ccc(Cl)cc1Cl (stereo not given) | > 100 | > 100 | 0 | 0.1 (≈ 0.277 µM) | 0.63 |  |  |  |  |  | 
O=C(c1ccc(Cl)cc1)C(O)(Cn1cncn1)c1ccc(Cl)cc1Cl (stereo not given) | > 100 | > 100 | 7 | 0.1 (≈ 0.252 µM) | 1.25 |  |  |  |  |  | 
CC(C)C(=O)C(O)(Cn1cncn1)c1ccc(Cl)cc1Cl (stereo not given) | 100 (≈ 305 µM) | 100 (≈ 305 µM) | 8 | 0.1 (≈ 0.305 µM) | 0.04 | 22.6 | 7 |  |  |  | 
CC(C)C(=O)C(O)(Cn1ccnc1)c1ccc(Cl)cc1 (stereo not given) | > 100 | 25 (≈ 85.4 µM) | 2 | 0.2 (≈ 0.683 µM) | 0.08 |  |  |  |  |  | 
O=C(c1ccc(Cl)cc1Cl)C(O)(Cn1cncn1)c1ccc(Cl)cc1Cl (stereo not given) | 50 (≈ 116 µM) | > 100 | 7 | 0.1 (≈ 0.232 µM) | 0.16 | 32.3 | 27 |  |  |  | 
O=C1O[C@H](c2ccc(F)cc2)[C@@](Cn2cncn2)(c2ccc(Cl)cc2Cl)O1 | 50 (≈ 122 µM) | > 100 | 7 | 0.1 (≈ 0.245 µM) | 0.63 |  |  |  |  |  | 
O=C(c1ccc(Cl)cc1Cl)C(O)(Cn1cncn1)c1ccc(Cl)cc1 (stereo not given) | 100 (≈ 252 µM) | > 100 | 8 | 0.1 (≈ 0.252 µM) | 0.31 |  |  |  |  |  | 
CC(C)[C@H]1OC(=O)O[C@]1(Cn1cncn1)c1ccc(Cl)cc1Cl | 100 (≈ 281 µM) | > 100 | 8 | 3.1 (≈ 8.7 µM) | 0.63 |  |  |  |  |  | 
CCC(=O)C(O)(Cn1cncn1)c1ccc(Cl)cc1Cl (stereo not given) | 100 (≈ 318 µM) | 100 (≈ 318 µM) | 2 | 0.1 (≈ 0.318 µM) | 0.04 |  |  |  |  |  | 
O=C(c1ccc(Cl)cc1Cl)[C@@](O)(Cn1cncn1)c1ccc(Cl)cc1Cl | 50 (≈ 116 µM) | > 100 | 1 | 0.1 (≈ 0.232 µM) | 1.25 |  |  |  |  |  | 
O=S1O[C@H](c2ccc(F)cc2)[C@](Cn2cncn2)(c2ccc(Cl)cc2Cl)O1 (stereo not given in full) | > 100 | > 100 | 0 | 0.1 (≈ 0.233 µM) | 0.04 |  |  |  |  |  | 
OC(c1ccccc1Cl)C(O)(Cn1ccnc1)c1ccccc1Cl (stereo not given) | > 100 | 100 (≈ 275 µM) | 4 | 0.4 (≈ 1.1 µM) | 1.25 |  |  |  |  |  | 
O=C(c1ccccc1)C(O)(Cn1cncn1)c1ccccc1 (stereo not given) | > 100 | > 100 | 0 | 12.5 (≈ 42.6 µM) | > 20 |  |  |  |  |  | 
CCCCC(=O)C(O)(Cn1cncn1)c1ccc(Cl)cc1Cl (stereo not given) | 50 (≈ 146 µM) | > 100 | 2 | 0.1 (≈ 0.292 µM) | 0.04 |  |  |  |  |  | 
O=C1O[C@H](c2ccccc2)[C@@](Cn2cncn2)(c2ccc(Cl)cc2Cl)O1 | 100 (≈ 256 µM) | > 100 | 0 | 0.16 (≈ 0.41 µM) | 0.16 |  |  |  |  |  | 
O=C(c1ccc(F)cc1)C(O)(Cn1cncn1)c1ccccc1Cl (stereo not given) | 100 (≈ 289 µM) | > 100 | 8 | 1.6 (≈ 4.63 µM) | 2.5 |  |  |  |  |  | 
O=C(c1ccc(Cl)cc1Cl)C(O)(Cn1cncn1)c1ccc(F)cc1 (stereo not given) | 100 (≈ 263 µM) | > 100 | 8 | 0.1 (≈ 0.263 µM) | 0.31 | 20.2 |  |  |  |  | 
O=S1O[C@H](c2ccc(F)cc2)[C@@](Cn2cncn2)(c2ccc(Cl)cc2Cl)O1 (stereo not given in full) | > 100 | 50 (≈ 117 µM) | 4 | 0.1 (≈ 0.233 µM) | 0.04 |  |  |  |  |  | 
O=C(c1ccccc1F)C(O)(Cn1cncn1)c1ccc(Cl)cc1Cl (stereo not given) | 100 (≈ 263 µM) | > 100 | 7 | 0.1 (≈ 0.263 µM) | 0.04 |  |  |  |  |  | 
OC(c1ccccc1Cl)C(O)(Cn1cncn1)c1ccc(F)cc1 (stereo not given) | > 100 | > 100 | 0 | 0.8 (≈ 2.3 µM) | 10 |  |  |  |  |  | 
Clc1ccc([C@@]2(Cn3cncn3)OCO[C@@H]2c2ccc(Cl)cc2Cl)cc1 | > 100 | > 100 | 0 | 0.1 (≈ 0.243 µM) | 0.31 |  |  |  |  |  | 
CC(C)C(=O)C(O)(Cn1cncn1)c1ccc(Cl)cc1 (stereo in doubt; 36) | 100 (≈ 340 µM) | 12.5 (≈ 42.6 µM) | 7 | 0.1 (≈ 0.34 µM) | 0.04 |  |  |  |  |  | 
CC(C)C(=O)C(O)(Cn1cncn1)c1ccc(Cl)cc1 (stereo in doubt; 39) |  |  |  |  |  | 14.7 |  | 0.1 (≈ 0.34 µM) |  |  | 
OC(c1ccc(F)cc1)C(O)(Cn1cncn1)c1ccc(Cl)cc1Cl (stereo in doubt; 92) | 50 (≈ 131 µM) |  | 8 |  |  | 25.6 | 11 | 0.1 (≈ 0.262 µM) | 25 (≈ 65.4 µM) | 0.08 | 
CC(O)(c1ccc(F)cc1)C(O)(Cn1cncn1)c1ccc(Cl)cc1 (stereo in doubt; 162) |  |  | 8 |  |  |  |  | 0.1 (≈ 0.276 µM) | 100 (≈ 276 µM) | 0.08 | >100
CC(=O)N1CCN(c2ccc(OCC3COC(Cn4ccnc4)(c4ccc(Cl)cc4Cl)O3)cc2)CC1 (stereo not given) [KETOCONAZOLE] |  |  |  |  |  | 32.3 |  |  |  |  | 
